# Assay results: ChEMBL document CHEMBL5058577, “EUbOPEN Chemogenomics Library 2 (Multiplex)” (2022)
# Test system: HEK-293T
# Experiment: Multiplex assay against HEK293T
# Assay type: toxicity, cell-based
# Conditions: human
# Procedure, shortened: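 Live cells carried four stains from seeding: Hoechst33342, BioTracker Green Microtubule Cytoskeleton Dye, MitoTracker Red and Annexin V Alexa Fluor 680. They were imaged on a CQ1 microscope at 37°C and 5% CO2 after compound addition. Using CellPathfinder machine-learning gating, cells were split into Hoechst high-intensity objects or normal cells, normal cells into healthy, pyknosed or fragmented nuclei, and pyknosed cells into mitotic or apoptotic; tubulin, mitochondrial-mass and membrane-permeability phenotypes are per cents of healthy-nucleus cells.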
# [1] = 12 h, 1 µM, compound concentration 1 uM, replicate 1
# [2] = 12 h, 1 µM, compound concentration 1 uM, replicate 2
# [3] = 12 h, 10 µM, compound concentration 10 uM, replicate 1
# [4] = 12 h, 10 µM, compound concentration 10 uM, replicate 2
# [5] = 24 h, 1 µM, compound concentration 1 uM, replicate 1
# [6] = 24 h, 1 µM, compound concentration 1 uM, replicate 2
# [7] = 24 h, 10 µM, compound concentration 10 uM, replicate 1
# [8] = 24 h, 10 µM, compound concentration 10 uM, replicate 2
# [9] = 48 h, 1 µM, compound concentration 1 uM, replicate 1
# [10] = 48 h, 1 µM, compound concentration 1 uM, replicate 2
# [11] = 48 h, 10 µM, compound concentration 10 uM, replicate 1
# [12] = 48 h, 10 µM, compound concentration 10 uM, replicate 2
structure (smiles),measurement,setting,value
CN1CCN(c2cc(-c3ccccc3)nc(N)n2)CC1,Population Apoptotic (%),[1],40%
same,Population Fragmented Nuclei (%),[1],8%
same,Population Healthy Nuclei (%),[1],79%
same,Population Hoechst High Intensity Objects (%),[1],6%
same,Population Membrane Permeable-Phenotype (%),[1],0%
same,Population Mitochondria Different-Phenotype (%),[1],35%
same,Population Mitotic Cells (%),[1],60%
same,Population Normal (%),[1],93%
same,Population Pyknosed Nuclei (%),[1],11%
same,Population Tubulin-Different-Phenotype (%),[1],21%
same,Total Cell Count,[1],383
same,Population Apoptotic (%),[2],34%
same,Population Fragmented Nuclei (%),[2],5%
same,Population Healthy Nuclei (%),[2],84%
same,Population Mitochondria Different-Phenotype (%),[2],48%
same,Population Mitotic Cells (%),[2],65%
same,Population Pyknosed Nuclei (%),[2],10%
same,Population Tubulin-Different-Phenotype (%),[2],16%
same,Total Cell Count,[2],354
same,Population Apoptotic (%),[3],23%
same,Population Fragmented Nuclei (%),[3],7%
same,Population Healthy Nuclei (%),[3],82%
same,Population Hoechst High Intensity Objects (%),[3],7%
same,Population Membrane Permeable-Phenotype (%),[3],0%
same,Population Mitochondria Different-Phenotype (%),[3],46%
same,Population Mitotic Cells (%),[3],76%
same,Population Normal (%),[3],92%
same,Population Pyknosed Nuclei (%),[3],9%
same,Population Tubulin-Different-Phenotype (%),[3],30%
same,Total Cell Count,[3],416
same,Population Apoptotic (%),[4],36%
same,Population Fragmented Nuclei (%),[4],6%
same,Population Healthy Nuclei (%),[4],81%
same,Population Hoechst High Intensity Objects (%),[4],10%
same,Population Mitochondria Different-Phenotype (%),[4],63%
same,Population Mitotic Cells (%),[4],63%
same,Population Normal (%),[4],89%
same,Population Pyknosed Nuclei (%),[4],12%
same,Population Tubulin-Different-Phenotype (%),[4],20%
same,Total Cell Count,[4],296
same,Population Apoptotic (%),[5],20%
same,Population Fragmented Nuclei (%),[5],9%
same,Population Healthy Nuclei (%),[5],79%
same,Population Hoechst High Intensity Objects (%),[5],4%
same,Population Membrane Permeable-Phenotype (%),[5],1%
same,Population Mitochondria Different-Phenotype (%),[5],16%
same,Population Mitotic Cells (%),[5],79%
same,Population Normal (%),[5],95%
same,Population Pyknosed Nuclei (%),[5],11%
same,Population Tubulin-Different-Phenotype (%),[5],12%
same,Total Cell Count,[5],488
same,Population Apoptotic (%),[6],36%
same,Population Healthy Nuclei (%),[6],82%
same,Population Mitochondria Different-Phenotype (%),[6],24%
same,Population Mitotic Cells (%),[6],63%
same,Population Pyknosed Nuclei (%),[6],8%
same,Population Tubulin-Different-Phenotype (%),[6],8%
same,Total Cell Count,[6],480
same,Population Apoptotic (%),[7],44%
same,Population Fragmented Nuclei (%),[7],13%
same,Population Healthy Nuclei (%),[7],75%
same,Population Hoechst High Intensity Objects (%),[7],6%
same,Population Membrane Permeable-Phenotype (%),[7],0%
same,Population Mitochondria Different-Phenotype (%),[7],32%
same,Population Mitotic Cells (%),[7],55%
same,Population Normal (%),[7],93%
same,Population Pyknosed Nuclei (%),[7],11%
same,Population Tubulin-Different-Phenotype (%),[7],19%
same,Total Cell Count,[7],577
same,Population Apoptotic (%),[8],34%
same,Population Fragmented Nuclei (%),[8],9%
same,Population Healthy Nuclei (%),[8],79%
same,Population Hoechst High Intensity Objects (%),[8],9%
same,Population Mitochondria Different-Phenotype (%),[8],50%
same,Population Mitotic Cells (%),[8],65%
same,Population Normal (%),[8],90%
same,Population Tubulin-Different-Phenotype (%),[8],17%
same,Total Cell Count,[8],378
same,Population Apoptotic (%),[9],23%
same,Population Fragmented Nuclei (%),[9],13%
same,Population Healthy Nuclei (%),[9],78%
same,Population Hoechst High Intensity Objects (%),[9],1%
same,Population Membrane Permeable-Phenotype (%),[9],1%
same,Population Mitochondria Different-Phenotype (%),[9],12%
same,Population Mitotic Cells (%),[9],76%
same,Population Normal (%),[9],98%
same,Population Pyknosed Nuclei (%),[9],7%
same,Population Tubulin-Different-Phenotype (%),[9],12%
same,Total Cell Count,[9],745
same,Population Apoptotic (%),[10],14%
same,Population Healthy Nuclei (%),[10],80%
same,Population Hoechst High Intensity Objects (%),[10],2%
same,Population Membrane Permeable-Phenotype (%),[10],0%
same,Population Mitochondria Different-Phenotype (%),[10],14%
same,Population Mitotic Cells (%),[10],85%
same,Population Normal (%),[10],97%
same,Population Pyknosed Nuclei (%),[10],6%
same,Population Tubulin-Different-Phenotype (%),[10],9%
same,Total Cell Count,[10],804
same,Population Apoptotic (%),[11],16%
same,Population Fragmented Nuclei (%),[11],17%
same,Population Healthy Nuclei (%),[11],75%
same,Population Hoechst High Intensity Objects (%),[11],3%
same,Population Membrane Permeable-Phenotype (%),[11],0%
same,Population Mitochondria Different-Phenotype (%),[11],25%
same,Population Mitotic Cells (%),[11],83%
same,Population Normal (%),[11],96%
same,Population Pyknosed Nuclei (%),[11],6%
same,Population Tubulin-Different-Phenotype (%),[11],14%
same,Total Cell Count,[11],861
same,Population Apoptotic (%),[12],27%
same,Population Fragmented Nuclei (%),[12],13%
same,Population Healthy Nuclei (%),[12],81%
same,Population Membrane Permeable-Phenotype (%),[12],1%
same,Population Mitochondria Different-Phenotype (%),[12],24%
same,Population Mitotic Cells (%),[12],72%
same,Population Pyknosed Nuclei (%),[12],4%
same,Population Tubulin-Different-Phenotype (%),[12],11%
same,Total Cell Count,[12],645
